The record followed here is ChEMBL document CHEMBL5576109, “Hydantoin derivative dimers as broad-spectrum antimicrobial agents against ESKAPE pathogens with enhanced killing rate and stability” (RSC Med Chem, 2024).

One test deals with Bacillus subtilis. Nature of the test: Antibacterial activity against Bacillus subtilis ATCC 6633 assessed as reduction bacterial growth after 16 hrs by TECAN SPARK microplate reader analysis. The test is classed as functional. The method in brief:
(§1)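 Single colony grown overnight in 4 mL TSB at 37 °C, diluted 100-fold and grown to mid-log phase. Compounds 2-fold serially diluted in TSB and mixed 1:1 with bacteria in TSB (1 × 10^6 CFU/mL). Incubated 16 h at 37 °C, then A600 read. MIC taken as the lowest concentration giving complete growth inhibition.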

In the next test the test system is Klebsiella pneumoniae. The test is described as follows: Antibacterial activity against Klebsiella pneumoniae ATCC 10031 assessed as reduction bacterial growth after 16 hrs by TECAN SPARK microplate reader analysis. Format: functional. The method, boiled down: as §1
Test [1] relates to Staphylococcus aureus. Nature of the test: Bactericidal activity against Staphylococcus aureus ATCC 29213 assessed as reduction in colony forming units incubated for 15 to 120 mins by time-kill kinetics assay. Format: functional, organism-based. The conditions noted are these: time 15-120 min. The method, boiled down:
(§2)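 Bacteria grown at 37 °C to mid-log phase and diluted to 1 × 10^6 CFU/mL. […] Mixtures diluted 10^2–10^4-fold and plated on TSB agar; colonies counted after 20 h at 37 °C.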

Test [2] has as its system Escherichia coli. Nature of the test: Bactericidal activity against Escherichia coli ATCC 25922 assessed as reduction in colony forming units incubated for 15 to 120 mins by time-kill kinetics assay. The test is classed as functional, organism-based. Conditions: time 15-120 min. The method in brief:
as §2

For test [3], the system named is Escherichia coli. The test is described as follows: Bactericidal activity against Escherichia coli ATCC 25922 assessed as reduction in colony forming units at 1 to 4 times of MIC by time-kill kinetics assay. Format: functional, organism-based. The conditions noted are these: time 15-120 min, TDE = time-dependent effect. The method in brief: as §2
Test [4] deals with Staphylococcus aureus. Nature of the test: Bactericidal activity against Staphylococcus aureus ATCC 29213 assessed as inhibition of bacterial growth at 1 to 4 times of MIC measured within 1 hr mins by time-kill kinetics assay relative to control. The test is classed as functional. The method in brief:
as §2

Test [5] relates to Escherichia coli. Nature of the test: Bactericidal activity against Escherichia coli ATCC 25922 assessed as reduction in colony forming units at 4 times of MIC measured after 60 mins by time-kill kinetics assay. Format: functional, organism-based. The method, boiled down:
as §2

Test [6] relates to Staphylococcus aureus. The test is described as follows: Antibacterial activity against Staphylococcus aureus ATCC 29213 assessed as inhibition of bacterial growth by measuring fold increase in MIC measured after 16 to 18 hrs in presence of KCl by TECAN SPARK microplate reader analysis. Format: functional. The conditions noted are these: time 16-18 hrs. The method in brief:
(§3)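 Salt/serum stability. Exponential-phase bacteria incubated 16–18 h with compound in medium supplemented with 10 mM NaCl, 10 mM KCl, 10 mM MgCl2, 10% DMEM or 10% FBS. Stability judged from the change in MIC.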

Test [7] relates to Staphylococcus aureus. The test is described as follows: Antibacterial activity against Staphylococcus aureus ATCC 29213 assessed as inhibition of bacterial growth by measuring fold increase in MIC measured after 16 to 18 hrs in presence of 10% FBS by TECAN SPARK microplate reader analysis. The test is classed as functional. The conditions noted are these: time 16-18 hrs. The method, boiled down:
as §3

The test system of test [8] is Escherichia coli. The test is described as follows: Antibacterial activity against Escherichia coli ATCC 25922 assessed as inhibition of bacterial growth by measuring fold increase in MIC compound preincubated at 40 degree C for 1 hr followed by bacterial culture addition and measured after 16 to 18 hrs by TECAN SPARK microplate reader analysis. The test is classed as functional. The conditions noted are these: time 16-18 hrs.

For test [9], the system named is Escherichia coli. Nature of the test: Antibacterial activity against Escherichia coli ATCC 25922 assessed as inhibition of bacterial growth by measuring fold increase in MIC compound preincubated at 80 degree C for 1 hr followed by bacterial culture addition and measured after 16 to 18 hrs by TECAN SPARK microplate reader analysis. The test is classed as functional. Conditions: time 16-18 hrs.

Test [10] concerns Escherichia coli. Nature of the test: Antibacterial activity against Escherichia coli ATCC 25922 assessed as inhibition of bacterial growth by measuring fold increase in MIC measured after 16 to 18 hrs in presence of NaCl by TECAN SPARK microplate reader analysis. The test is classed as functional. The conditions noted are these: time 16-18 hrs. The method in brief: as §3
Test [11] deals with Escherichia coli. The test is described as follows: Antibacterial activity against Escherichia coli ATCC 25922 assessed as inhibition of bacterial growth by measuring fold increase in MIC measured after 16 to 18 hrs in presence of KCl by TECAN SPARK microplate reader analysis. The test is classed as functional. Conditions: time 16-18 hrs. The method in brief:
as §3

The test system of test [12] is Staphylococcus aureus. Nature of the test: Drug resistance, ratio of MIC for Staphylococcus aureus ATCC 29213 after 25 passages to MIC for Staphylococcus aureus ATCC 29213 after initial exposure. Format: functional. The conditions noted are these: time 16 hrs. The method, boiled down: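 Serial passage resistance selection: after each broth MIC determination, bacteria from the 1/2 MIC well were withdrawn and diluted to 1 × 10^6 CFU/mL for the next MIC measurement. Repeated for 25 passages; MIC after passage 25 compared with the initial MIC.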

For test [13], the system named is Escherichia coli. The test is described as follows: Induction of cytoplasmic membrane depolarization in Escherichia coli ATCC 25922 assessed as increase in fluorescence intensity by DiSC3(5) staining based analysis. The test is classed as functional, organism-based. The method, boiled down: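 Mid-log cells washed in 5 mM HEPES/5 mM glucose and resuspended at 10^6 CFU/mL in glucose/HEPES/100 mM KCl (1:1:1). DiSC3(5) added and fluorescence (Ex 622 / Em 670 nm) followed for 30 min at 37 °C until minimal. Compound then added and the fluorescence rise recorded.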

The test system of test [14] is Escherichia coli. The test is described as follows: Induction of ROS generation in Escherichia coli ATCC 25922 assessed as increase in fluorescence intensity incubated for 30 mins by DCFH-DA staining based analysis. The test is classed as functional, organism-based. The method, boiled down:
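Overnight 37 °C cultures washed three times and resuspended in PBS, diluted to OD600 0.1, and mixed with DCFH-DA (5 µM). Treated with a range of compound concentrations for 30 min at 37 °C in the dark. Fluorescence read at Ex 488 / Em 530 nm.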

Test [15] has as its system Escherichia coli. The test is described as follows: Induction of inner membrane permeabilization in Escherichia coli ATCC 25922 assessed as increase in fluorescence intensity incubated for 1 hr by propidium iodide staining based TECAN SPARK microplate reader analysis. The test is classed as functional, organism-based. The method in brief: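 Overnight 37 °C cultures resuspended in PBS and diluted to OD600 0.1. Propidium iodide added (5 µM final) for 30 min. Treated with a range of compound concentrations for 1 h in the dark; fluorescence read at Ex 535 / Em 615 nm.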

Test [16] relates to Staphylococcus aureus. The test is described as follows: Induction of morphological changes in Staphylococcus aureus ATCC 29213 assessed as cell shrinkage at 8 time of MIC for 6 hrs by scanning electron microscopy. Format: functional, organism-based. The method in brief: (§4)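 Mid-log cells exposed to compound for 6 h at 37 °C alongside untreated controls. Cells pelleted (3000 rpm, 15 min), washed four times in PBS, and fixed with 2.5% glutaraldehyde. Dehydrated through graded ethanol, critical-point dried and gold-coated, then imaged by SEM.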

For test [17], the system named is Staphylococcus aureus. Nature of the test: Induction of morphological changes in Staphylococcus aureus ATCC 29213 assessed as cell collapse at 8 time of MIC for 6 hrs by scanning electron microscopy. The test is classed as functional, organism-based. The method, boiled down: as §4
The test system of test [18] is Staphylococcus aureus. Nature of the test: Induction of morphological changes in Staphylococcus aureus ATCC 29213 assessed as cellular inclusion leakage at 8 time of MIC for 6 hrs by scanning electron microscopy. Format: functional, organism-based. The method in brief: as §4
Test [19] has as its system Escherichia coli. Nature of the test: Induction of morphological changes in Escherichia coli ATCC 25922 assessed as cell wrinkled at 8 time of MIC for 6 hrs by scanning electron microscopy. The test is classed as functional, organism-based. The method in brief: as §4
Test [20] concerns Escherichia coli. Nature of the test: Induction of morphological changes in Escherichia coli ATCC 25922 assessed as cell collapse at 8 time of MIC for 6 hrs by scanning electron microscopy. Format: functional, organism-based. The method in brief:
as §4

The subject of test [21] is Escherichia coli. The test is described as follows: Induction of morphological changes in Escherichia coli ATCC 25922 assessed as cellular inclusion leakage at 8 time of MIC for 6 hrs by scanning electron microscopy. Format: functional, organism-based. The method in brief: as §4
In test [22] the test system is Staphylococcus aureus. Nature of the test: Induction of membrane disruption in Staphylococcus aureus ATCC 29213 assessed as increase in red fluorescence at 8 times of MIC for 6 hrs by Hoechst 33342 and propidium iodide staining based confocal microscopic analysis. The test is classed as functional, organism-based.

In brackets after ≈: the same amount, converted by molar mass. Activity calls are given as the source filed them. The rule behind the calls is not given here. Bounds are passed on as bounds.

Take `CCCCCCN1C(=O)[C@H](CCCCNC(=N)N)N(Cc2ccc(-c3ccc(CN4C(=O)N(CCCCCC)C(=O)[C@@H]4CCCCNC(=N)N)cc3)cc2)C1=O`: the values for the MIC with Bacillus subtilis and with Klebsiella pneumoniae were 1.95 µg/mL (≈ 2.52 µM) and 7.81 µg/mL (≈ 10.1 µM), respectively. For the same molecule, the Activity entry in the test with Staphylococcus aureus [1] is “Dose-Dependent Effect”; in the test with Escherichia coli [2], “Dose-Dependent Effect”; in the test on Escherichia coli [3] it was “Tde”; in the test on Escherichia coli [13], “Dose-Dependent Effect”; in the test with Escherichia coli [14] it was “Dose-Dependent Effect”; in the test with Escherichia coli [15], “Dose-Dependent Effect”. For the same molecule, the “inhibition (INH)” value in the test on Staphylococcus aureus [4] is 100%. Besides, the result with Escherichia coli [5], in the test on Staphylococcus aureus [16], in the test on Staphylococcus aureus [17], in the test on Staphylococcus aureus [18], in the test with Escherichia coli [19] and in the test with Escherichia coli [20] was Active. The outcome in the test on Escherichia coli [21] and in the test with Staphylococcus aureus [22] was Active. The “fold change (FC)” value with Staphylococcus aureus [6], in the test on Staphylococcus aureus [7], with Escherichia coli [8], in the test on Escherichia coli [9], in the test on Escherichia coli [10] and in the test on Escherichia coli [11] was 1 throughout. Besides, in the test on Staphylococcus aureus [12], the Ratio entry is “<=4”.
